Results published in ChEMBL document CHEMBL1135410, “Adenine nucleotide analogues locked in a Northern methanocarba conformation: enhanced stability and potency as P2Y(1) receptor agonists” (J Med Chem, 2002).
Active and inactive are the calls of the source. The calls are words filed in the database; no cut-off is given here.

Experiments:
P2Y purinoceptor 1 [1] = target: P2Y purinoceptor 1 (Meleagris gallopavo, UniProt P49652); assay: Activation of Purinoceptor P2Y1-mediated phospholipase C in turkey erythrocyte membranes; type: cell membranes
Summary of the method: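 Turkey erythrocytes labelled 18–24 h at 37 °C with 2-[3H]myo-inositol in inositol-free DMEM. Total [3H]inositol phosphates separated by anion exchange. EC50 from four-parameter logistic fit, at least three experiments.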

P2Y purinoceptor 2 [2] = target: T1, P2Y purinoceptor 2 (Homo sapiens, UniProt P41231); assay: (§1) Agonist activity by measuring inositol phosphate accumulation in 1321N1 human astrocytoma cells stably expressing human P2Y purinoceptor 2; type: functional
Summary of the method: (§2)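 Inositol phosphate accumulation measured in 1321N1 human astrocytoma cells stably expressing human P2Y1, P2Y2, P2Y4 or P2Y11 receptor. Full concentration–effect curves, repeated in at least three separate experiments run in duplicate or triplicate. EC50 from four-parameter logistic fit. Relative efficacy (%) taken against a maximal effective concentration of UTP or UDP in the same experiment.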

P2Y purinoceptor 1 [3] = target: T2, P2Y purinoceptor 1 (Homo sapiens, UniProt P47900); assay: Accumulation of inositol phosphate in 1321N1 astrocytoma cells expressing human P2Y1 purinoceptor; type: cell-based; summary of the method: as §2
[4] = target: P2Y purinoceptor 1 (Meleagris gallopavo) (UniProt P49652); assay: Agonist activity by measuring Purinoceptor P2Y1-promoted phospholipase C activity in turkey erythrocyte membranes; No effect as either agonist or antagonist at 10 uM; type: functional, cell membranes
Summary of the method: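 Turkey erythrocytes labelled 18–24 h at 37 °C with 2-[3H]myo-inositol in inositol-free DMEM. Ghosts (about 175 μg protein) incubated 5 min at 30 °C in pH 7.0 Hepes/KCl buffer with EGTA, CaCl2 and MgSO4, plus 1 μM GTPγS and the agonist. Total [3H]inositol phosphates separated by anion exchange. EC50 from four-parameter logistic fit, at least three experiments.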

P2Y purinoceptor 1 [5] = target: T2, P2Y purinoceptor 1; assay: Agonist activity by measuring inositol phosphate accumulation in 1321N1 human astrocytoma cells stably expressing human P2Y purinoceptor 1; No effect as either agonist or antagonist at 10 uM; type: functional; summary of the method: as §2
[6] = target: P2Y purinoceptor 4 (Homo sapiens) (UniProt P51582); assay: Agonist activity by measuring inositol phosphate accumulation in 1321N1 human astrocytoma cells stably expressing human P2Y purinoceptor 4; type: functional; summary of the method: as §2
[7] = target: T3, P2Y purinoceptor 11 (Homo sapiens) (UniProt Q96G91); assay: Agonist activity by measuring inositol phosphate accumulation in 1321N1 human astrocytoma cells stably expressing human P2Y purinoceptor 11; type: functional; summary of the method: as §2
T3 sequence (whole entry): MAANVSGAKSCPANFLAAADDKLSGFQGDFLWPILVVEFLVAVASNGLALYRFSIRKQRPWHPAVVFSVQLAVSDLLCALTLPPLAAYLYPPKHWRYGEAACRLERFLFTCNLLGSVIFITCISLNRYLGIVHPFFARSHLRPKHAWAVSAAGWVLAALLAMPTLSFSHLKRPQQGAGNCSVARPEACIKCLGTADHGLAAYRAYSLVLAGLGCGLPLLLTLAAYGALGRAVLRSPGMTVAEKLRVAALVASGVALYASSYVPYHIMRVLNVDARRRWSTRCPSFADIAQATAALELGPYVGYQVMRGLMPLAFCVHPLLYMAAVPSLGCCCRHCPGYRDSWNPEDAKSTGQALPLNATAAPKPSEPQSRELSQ

[8] = target: T4, Ectonucleoside triphosphate diphosphohydrolase 1 (Rattus norvegicus) (UniProt P97687); assay: Hydrolysis rate as substrate of rat Ectonucleoside triphosphate diphosphohydrolase 1 (NTPDase 1) (Ecto-apyrase); parameters: scale not given: the % may be the effect or the level left
T4 sequence (whole entry): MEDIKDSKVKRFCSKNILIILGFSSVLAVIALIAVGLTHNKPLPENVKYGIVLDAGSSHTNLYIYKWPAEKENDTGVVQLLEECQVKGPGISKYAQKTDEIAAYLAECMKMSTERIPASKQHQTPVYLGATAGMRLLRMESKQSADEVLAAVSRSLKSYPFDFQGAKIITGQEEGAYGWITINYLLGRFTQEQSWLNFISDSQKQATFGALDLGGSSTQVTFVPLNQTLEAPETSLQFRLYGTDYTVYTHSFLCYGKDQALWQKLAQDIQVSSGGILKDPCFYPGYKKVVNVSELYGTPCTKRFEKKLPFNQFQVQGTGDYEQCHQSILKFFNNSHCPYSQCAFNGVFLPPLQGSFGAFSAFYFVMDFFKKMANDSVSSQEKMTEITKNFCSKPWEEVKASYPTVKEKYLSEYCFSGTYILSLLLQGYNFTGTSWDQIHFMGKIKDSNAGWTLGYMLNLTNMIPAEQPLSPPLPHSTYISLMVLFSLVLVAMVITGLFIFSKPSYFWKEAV
Summary of the method: (§3)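 Intact CHO cells stably expressing rat NTPDase1 or NTPDase2, seeded 24 h before assay. Incubated at 37 °C in Hepes-buffered saline, pH 7.4, with nucleotide substrate. Supernatant aliquots taken over time and analysed by HPLC at 260 nm. Rate expressed relative to ATP (100%). Nontransfected CHO cells served as control. Two experiments, each in duplicate.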

[9] = target: T5, Ectonucleoside triphosphate diphosphohydrolase 2 (Rattus norvegicus) (UniProt O35795); assay: Hydrolysis rate as substrate of rat Ectonucleoside triphosphate diphosphohydrolase 2 (NTPDase 2) (Ecto-apyrase); parameters: scale not given: the % may be the effect or the level left; summary of the method: as §3
T5 sequence (whole entry): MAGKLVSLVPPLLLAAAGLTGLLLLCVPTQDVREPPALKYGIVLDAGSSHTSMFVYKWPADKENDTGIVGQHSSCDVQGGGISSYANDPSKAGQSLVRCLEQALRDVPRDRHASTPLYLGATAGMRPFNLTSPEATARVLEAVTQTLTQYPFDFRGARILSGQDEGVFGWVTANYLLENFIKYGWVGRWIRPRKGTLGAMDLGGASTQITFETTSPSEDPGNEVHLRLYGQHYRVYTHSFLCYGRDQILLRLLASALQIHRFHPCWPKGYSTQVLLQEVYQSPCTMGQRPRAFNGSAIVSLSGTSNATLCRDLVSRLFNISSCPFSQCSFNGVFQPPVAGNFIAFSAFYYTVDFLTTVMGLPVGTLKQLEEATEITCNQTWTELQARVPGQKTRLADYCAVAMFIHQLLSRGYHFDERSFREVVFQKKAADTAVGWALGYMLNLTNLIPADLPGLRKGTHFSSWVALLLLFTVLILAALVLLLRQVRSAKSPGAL

P2Y purinoceptor 2 [10] = target: T1, P2Y purinoceptor 2; assay: Agonist activity by measuring inositol phosphate accumulation in 1321N1 human astrocytoma cells stably expressing human P2Y purinoceptor 2; No effect as either agonist or antagonist at 10 uM; type: functional
[11] = target: T3, P2Y purinoceptor 11 (Homo sapiens); assay: Agonist activity by measuring inositol phosphate accumulation in 1321N1 human astrocytoma cells stably expressing human P2Y purinoceptor 11; No effect as either agonist or antagonist at 10 uM; type: functional; summary of the method: as §2
[12] = target: P2Y purinoceptor 4 (Homo sapiens) (UniProt P51582); assay: Agonist activity by measuring inositol phosphate accumulation in 1321N1 human astrocytoma cells stably expressing human P2Y purinoceptor 4; No effect as either agonist or antagonist at 10 uM; type: functional; summary of the method: as §2
P2Y purinoceptor 2 [13] = target: T1, P2Y purinoceptor 2; assay: Agonist activity by measuring inositol phosphate accumulation in 1321N1 human astrocytoma cells stably expressing human P2Y purinoceptor 2r; No effect as either agonist or antagonist at 10 uM; type: functional; summary of the method: as §2
P2Y purinoceptor 2 [14] = target: T1, P2Y purinoceptor 2; assay: as §1; type: functional; summary of the method: as §2; remark: listed apart in the source
[15] = target: P2Y purinoceptor 4 (Homo sapiens) (UniProt P51582); assay: Agonist activity by measuring the agonist potencies of the corresponding ribose- containing nucleotides, for the receptor subtype human P2Y purinoceptor 4; No effect as either agonist or antagonist at 10 uM; type: functional; summary of the method: as §2

T2 sequence (P47900 whole entry): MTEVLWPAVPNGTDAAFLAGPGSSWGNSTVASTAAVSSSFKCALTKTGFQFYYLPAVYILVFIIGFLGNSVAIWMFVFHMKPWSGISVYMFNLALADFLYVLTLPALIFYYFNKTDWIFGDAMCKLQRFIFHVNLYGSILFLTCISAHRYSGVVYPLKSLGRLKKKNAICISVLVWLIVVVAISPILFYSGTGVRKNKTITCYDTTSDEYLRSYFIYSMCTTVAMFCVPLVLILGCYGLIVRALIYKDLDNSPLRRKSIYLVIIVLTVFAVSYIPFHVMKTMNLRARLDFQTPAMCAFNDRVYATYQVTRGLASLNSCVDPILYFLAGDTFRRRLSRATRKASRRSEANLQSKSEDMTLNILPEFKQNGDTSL
P2Y purinoceptor 1 (Meleagris gallopavo, UniProt P49652), sequence (P49652 whole entry): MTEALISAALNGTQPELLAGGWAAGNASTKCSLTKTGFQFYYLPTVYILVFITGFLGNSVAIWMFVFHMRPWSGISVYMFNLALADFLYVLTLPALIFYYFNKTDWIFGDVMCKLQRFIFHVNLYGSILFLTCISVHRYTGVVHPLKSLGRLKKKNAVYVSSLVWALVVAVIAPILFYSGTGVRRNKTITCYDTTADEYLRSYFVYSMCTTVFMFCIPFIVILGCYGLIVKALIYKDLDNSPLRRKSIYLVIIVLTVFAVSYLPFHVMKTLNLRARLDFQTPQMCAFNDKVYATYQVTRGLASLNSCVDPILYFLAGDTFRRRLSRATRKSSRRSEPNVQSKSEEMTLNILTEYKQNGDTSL
P2Y purinoceptor 1 (Meleagris gallopavo), sequence (P49652 whole entry): as above
P2Y purinoceptor 4 (Homo sapiens), sequence (P51582 whole entry): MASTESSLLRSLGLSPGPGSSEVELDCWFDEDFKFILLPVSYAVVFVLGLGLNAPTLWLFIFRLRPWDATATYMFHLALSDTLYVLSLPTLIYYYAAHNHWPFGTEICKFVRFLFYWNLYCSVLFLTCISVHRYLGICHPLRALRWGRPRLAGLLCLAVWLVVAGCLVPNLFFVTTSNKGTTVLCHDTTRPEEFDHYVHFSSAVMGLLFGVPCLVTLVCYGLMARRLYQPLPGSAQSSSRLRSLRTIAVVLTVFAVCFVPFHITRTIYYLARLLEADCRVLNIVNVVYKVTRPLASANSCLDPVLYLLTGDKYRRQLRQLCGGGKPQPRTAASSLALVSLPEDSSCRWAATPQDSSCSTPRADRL
T1 sequence (P41231 whole entry): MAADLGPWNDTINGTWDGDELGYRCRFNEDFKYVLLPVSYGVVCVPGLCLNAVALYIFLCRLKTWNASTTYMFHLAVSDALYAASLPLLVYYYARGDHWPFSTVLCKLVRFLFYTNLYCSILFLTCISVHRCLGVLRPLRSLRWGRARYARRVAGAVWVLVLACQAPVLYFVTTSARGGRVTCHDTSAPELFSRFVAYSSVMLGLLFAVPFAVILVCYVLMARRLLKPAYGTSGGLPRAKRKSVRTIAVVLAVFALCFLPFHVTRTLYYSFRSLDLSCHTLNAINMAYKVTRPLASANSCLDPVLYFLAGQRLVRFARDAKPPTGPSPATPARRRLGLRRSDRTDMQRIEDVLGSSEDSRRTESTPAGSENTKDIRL

Nc1nc(Cl)nc2c1ncn2C1C(O)C(O)[C@@]2(COP(=O)(O)OP(=O)(O)OP(=O)(O)O)C[C@@H]12 (stereo partly specified)
EC50 (P2Y purinoceptor 1 [1]): 3 nM
EC50 (P2Y purinoceptor 2 [2]): 1900 nM
EC50 (P2Y purinoceptor 1 [3]): 7 nM

Nc1nc(Cl)nc2c1ncn2[C@@H]1O[C@H](COP(=O)(O)O)[C@@H](O)[C@H]1O
NE [4]: inactive
NE (P2Y purinoceptor 1 [5]): inactive

CSc1nc(N)c2ncn(C3C(O)C(O)[C@@]4(COP(=O)(O)OP(=O)(O)OP(=O)(O)O)C[C@@H]34)c2n1 (stereo partly specified)
EC50 (P2Y purinoceptor 1 [1]): 3.7 nM
EC50 (P2Y purinoceptor 1 [3]): 23 nM

Nc1nc(Cl)nc2c1ncn2[C@H]1[C@H](O)[C@H](O)[C@@]2(COP(=O)(O)O)C[C@@H]12
EC50 (P2Y purinoceptor 1 [1]): 3900 nM
EC50 (P2Y purinoceptor 1 [3]): 1890 nM

C[S+]([O-])c1nc(N)c2ncn([C@H]3[C@H](O)[C@H](O)[C@@]4(COP(=O)(O)O)C[C@H]34)c2n1 (stereo partly specified)
EC50 (P2Y purinoceptor 1 [1]): 36.6 nM

Nc1ncnc2c1ncn2C1C(O)C(O)C2(COP(=O)(O)OP(=O)(O)OP(=O)(O)O)CC12 (stereo unspecified)
% of maximal effect [6]: 32%
EC50 (P2Y purinoceptor 1 [1]): 14 nM
EC50 (P2Y purinoceptor 2 [2]): 91 nM
% of maximal effect [7]: 35%
Activity [8]: 52%
Activity [9]: 4%

Nc1ncnc2c1ncn2[C@@H]1O[C@H](COP(=O)(O)OP(=O)(O)CP(=O)(O)O)[C@@H](O)[C@H]1O
NE (P2Y purinoceptor 2 [10]): inactive
NE [4]: inactive
NE (P2Y purinoceptor 1 [5]): inactive

CNC(=O)[C@@]12C[C@@H]1[C@@H](n1cnc3c(NC)nc(Cl)nc31)[C@H](O)[C@@H]2O
NE [4]: inactive

CSc1nc(N)c2ncn([C@@H]3O[C@H](COP(=O)(O)OP(=O)(O)O)[C@@H](O)[C@H]3O)c2n1
NE [11]: inactive
NE [12]: inactive
NE (P2Y purinoceptor 2 [13]): inactive

CSc1nc(N)c2ncn([C@@H]3O[C@H](COP(=O)(O)OP(=O)(O)OP(=O)(O)O)[C@@H](O)[C@H]3O)c2n1
EC50 (P2Y purinoceptor 1 [3]): 34 nM

CSc1nc(N)c2ncn([C@H]3[C@H](O)[C@H](O)[C@@]4(COP(=O)(O)OP(=O)(O)O)C[C@@H]34)c2n1
EC50 (P2Y purinoceptor 1 [1]): 0.88 nM
% of maximal effect (P2Y purinoceptor 2 [14]): 54%
EC50 (P2Y purinoceptor 1 [3]): 0.4 nM
NE [11]: inactive
NE [15]: inactive

Nc1ncnc2c1ncn2C12CC1C(COP(=O)(O)OP(=O)(O)OP(=O)(O)O)C(O)C2O (stereo unspecified)
Activity [8]: 57%
Activity [9]: 34%
